For eight compounds, Activity, MIC and LD50 results are on record in ChEMBL document CHEMBL1140859, “Design and synthesis of some thiazolyl and thiadiazolyl derivatives of antipyrine as potential non-acidic anti-inflammatory, analgesic and antimicrobial agents” (Bioorg Med Chem, 2009).

Series [1] deals with Rattus norvegicus. As to the kind of experiment: Analgesic activity in Albino rat assessed as tail withdrawal response at 20 mg/kg, po after 2 hrs. Type of series: functional. A digest of the protocol: (§1)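 Male albino rats, 120–150 g, groups of five plus untreated control; test compounds 20 mg/kg po, diclofenac Na 10 mg/kg po. Tail immersed in 55 °C water; withdrawal reaction time read 1, 2 and 3 h after dosing; percentage increase in reaction time over basal computed; mean ± SE of five animals.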

In series [2] the test system is Rattus norvegicus. As to the kind of experiment: Antiinflammatory activity against formalin-induced paw edema in anaesthetized Albino rat acute inflammatory model at 20 mg/kg, po dosed 1 hr before formalin challenge assessed after 2 hrs. Type of series: functional. The method, boiled down: (§2)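 Rats in groups of five plus control; test compounds 20 mg/kg po, diclofenac Na 10 mg/kg po, given 1 h before 0.1 mL 2% formalin injected subplantar into left hind paw under light ether anaesthesia. Paw volume by water plethysmometer at 0 and 1, 2, 3, 4 h after formalin; % anti-inflammatory activity versus control; mean ± SE, N = 5.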

Series [3] concerns Rattus norvegicus. As to the kind of experiment: Analgesic activity in Albino rat assessed as tail withdrawal response at 20 mg/kg, po after 1 hr. In kind it is functional. A digest of the protocol: as §1
The subject of series [4] is Rattus norvegicus. In words: Analgesic activity in Albino rat assessed as tail withdrawal response at 20 mg/kg, po after 3 hrs. Type of series: functional. A digest of the protocol:
as §1

The test system of series [5] is Rattus norvegicus. As to the kind of experiment: Antiinflammatory activity against formalin-induced paw edema in anaesthetized Albino rat sub-acute inflammatory model at 20 mg/kg, po measured on day 1. In kind it is functional. The method, boiled down: (§3)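 Sub-acute paw edema: test compounds 20 mg/kg po daily for 7 days, diclofenac Na 10 mg/kg po; 0.1 mL 2% formalin injected subplantar into left hind paw under light ether anaesthesia on days 1 and 3, 1 h after dosing. Paw volume measured on day 1 and day 8; % anti-inflammatory activity; N = 5 rats.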

Series [6] relates to Rattus norvegicus. As to the kind of experiment: Antiinflammatory activity against formalin-induced paw edema in anaesthetized Albino rat acute inflammatory model at 20 mg/kg, po dosed 1 hr before formalin challenge assessed after 3 hrs. In kind it is functional. A digest of the protocol: as §2
The subject of series [7] is Rattus norvegicus. In words: Antiinflammatory activity against formalin-induced paw edema in anaesthetized Albino rat acute inflammatory model at 20 mg/kg, po dosed 1 hr before formalin challenge assessed after 4 hrs. In kind it is functional. A digest of the protocol: as §2
For series [8], the system named is Rattus norvegicus. In words: Antiinflammatory activity against turpentine oil-induced granuloma pouch in anaesthetized Albino rat sub-acute inflammatory model at 20 mg/kg, po 1 hr before turpentine oil challenge for 7 days assessed after 8 days. Type of series: functional. A digest of the protocol:
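Dorsal subcutaneous pouch made in ether-anaesthetised rats with 2 mL air, then 0.5 mL turpentine oil. Test compounds 20 mg/kg po, diclofenac Na 10 mg/kg po, started 1 h before turpentine and continued 7 days. Exudate aspirated on day 8 under anaesthesia; volume measured; % inhibition = (Vcontrol − Vtreated)/Vcontrol × 100; N = 5.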

The test system of series [9] is Rattus norvegicus. In words: Toxicity in Albino rat assessed as induction of gastric ulceration at 300 mg/kg, po twice a day after 2 hrs. Type of series: organism-based, Stomach. Details: dose 300 mg/kg, route oral. To be noted: in vivo. A digest of the protocol:
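Male albino rats (180–200 g), five per group, fasted 12 h with water ad libitum. Oral dosing at 300 mg/kg; the results text gives two doses at a 2 h interval, while the methods give two equal doses at 0 and 12 h over three days. Controls received 1% gum acacia orally. Rats were killed with ether 6 h after the last dose, and stomachs were inspected grossly for ulceration and hyperemia.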

Series [10] deals with Rattus norvegicus. As to the kind of experiment: Antiinflammatory activity against formalin-induced paw edema in anaesthetized Albino rat acute inflammatory model at 20 mg/kg, po dosed 1 hr before formalin challenge assessed after 1 hr. Type of series: functional. A digest of the protocol:
as §2

In a further series the test system is Bacillus subtilis. In words: Antimicrobial activity against Bacillus subtilis NRRL B-14819 after 24 hrs by twofold serial dilution method. In kind it is functional. A digest of the protocol:
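Broth microdilution in Müller–Hinton broth on compounds with agar-diffusion inhibition zones ≥14 mm (disks with 1 mg/mL in DMSO, 37 °C, 24 h, triplicate).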

Series [11] relates to Rattus norvegicus. In words: Antiinflammatory activity against formalin-induced paw edema in anaesthetized Albino rat sub-acute inflammatory model at 20 mg/kg, po for 7 days measured on day 8. Type of series: functional. The method, boiled down: as §3
The nature of series [12]: Acute toxicity in Albino rat after 24 hrs. Type of series: organism-based. To be noted: in vivo, read-out: ALD50. A digest of the protocol:
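Male rats, 180–200 g, groups of five, fasted 24 h before dosing; compounds given orally in graded doses of 0.1–3.0 g/kg; mortality recorded at each dose level after 24 h to estimate approximate acute lethal dose (ALD50).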

≈ marks a conversion by molar mass, not a printed value. A value given as a limit tells only on which side of the number the result lay.

For the compound `Cc1c(NC(=O)c2sc(=S)n(-c3ccccc3)c2N)c(=O)n(-c2ccccc2)n1C`, the Activity was determined as 50% in the series with Rattus norvegicus [1]; 37% with Rattus norvegicus [2]; 19% in the series with Rattus norvegicus [3]; 67% in the series with Rattus norvegicus [4]; 20% in the series with Rattus norvegicus [5]; 41% in the series with Rattus norvegicus [6]. Besides, the Activity with Rattus norvegicus [7] is reported as 43%; with Rattus norvegicus [8], 50%; in the series on Rattus norvegicus [9], “Non-toxic”; with Rattus norvegicus [10] it was 35%; in the series with Rattus norvegicus [11] it was 34%. In addition, the MIC against Bacillus subtilis was 100 µg/mL (≈ 229 µM). Further, the LD50 at 24 h in [12] is > 3000 mg/kg.
Consider `CCOC(=O)Nc1nnc(SCC(=O)Nc2c(C)n(C)n(-c3ccccc3)c2=O)s1`, for which the Activity with Rattus norvegicus [1] was 15%; in the series on Rattus norvegicus [2], 17%; in the series with Rattus norvegicus [3], 17%; in the series on Rattus norvegicus [4], 28%; in the series on Rattus norvegicus [5] it was 29%; with Rattus norvegicus [6] it was 23%. Besides, the Activity in the series on Rattus norvegicus [7] is 19%; with Rattus norvegicus [8], 33%; with Rattus norvegicus [9], “Non-toxic”; in the series with Rattus norvegicus [10], 35%; with Rattus norvegicus [11], 27%. Moreover, the MIC in the series with Bacillus subtilis amounted to 100 µg/mL (≈ 223 µM). Also, the LD50 at 24 h in [12] was > 3000 mg/kg.
As to `Cc1c(NC(=O)c2sc(=S)n(-c3ccc(Cl)cc3)c2NC(=O)Nc2ccccc2)c(=O)n(-c2ccccc2)n1C`, the Activity in the series with Rattus norvegicus [1] stood at 49%; in the series with Rattus norvegicus [2] it was 37%; with Rattus norvegicus [3], 18%; in the series with Rattus norvegicus [4], 44%; in the series on Rattus norvegicus [5], 31%; in the series with Rattus norvegicus [6] it was 49%. In addition, the Activity was 40% with Rattus norvegicus [7]; 72% in the series on Rattus norvegicus [8]; “Non-toxic” with Rattus norvegicus [9]; 26% with Rattus norvegicus [10]; 42% in the series with Rattus norvegicus [11]. In addition, in the series with Bacillus subtilis, the MIC was determined as 100 µg/mL (≈ 169 µM). Moreover, the LD50 at 24 h in series [12] was > 3000 mg/kg.
As to `Cc1c(NC(=O)C2=C(N)N(c3ccccc3)C(=C(C#N)C#N)S2)c(=O)n(-c2ccccc2)n1C`, the Activity came to 46% in the series on Rattus norvegicus [1]; 40% in the series with Rattus norvegicus [2]; 27% in the series on Rattus norvegicus [3]; 72% with Rattus norvegicus [4]; 40% with Rattus norvegicus [5]; 38% with Rattus norvegicus [6]. Further, the Activity in the series with Rattus norvegicus [7] was 40%; in the series on Rattus norvegicus [8], 62%; in the series on Rattus norvegicus [9], “Non-toxic”; with Rattus norvegicus [10] it was 26%; with Rattus norvegicus [11] it was 32%. For the same compound, 100 µg/mL (≈ 213 µM) was the least that counted as inhibitory against Bacillus subtilis (MIC). Also, the LD50 at 24 h in series [12] was > 3000 mg/kg.
As to `Cc1c(NC(=O)c2sc(=S)n(-c3ccc(Cl)cc3)c2NC(=S)Nc2ccc(Cl)cc2)c(=O)n(-c2ccccc2)n1C`, the MIC against Bacillus subtilis was found to be 100 µg/mL (≈ 156 µM).
As to `Cc1c(NC(=O)CSc2nnc(N)s2)c(=O)n(-c2ccccc2)n1C`, the Activity was 71% in the series with Rattus norvegicus [1]; 43% with Rattus norvegicus [2]; 42% in the series on Rattus norvegicus [3]; 76% in the series with Rattus norvegicus [4]; 29% with Rattus norvegicus [5]; 49% in the series with Rattus norvegicus [6]. The Activity was 38% in the series with Rattus norvegicus [7]; 62% with Rattus norvegicus [8]; “Non-toxic” in the series with Rattus norvegicus [9]; 26% with Rattus norvegicus [10]; 39% in the series on Rattus norvegicus [11]. Besides, the LD50 at 24 h in [12] is > 3000 mg/kg.
With `Cc1c(NC(=O)/C(C#N)=C2\SC=C(c3ccc(Br)cc3)N2c2ccccc2)c(=O)n(-c2ccccc2)n1C`, in the series on Bacillus subtilis, it took 100 µg/mL (≈ 171 µM) to inhibit growth (MIC).
Turning to `Cc1c(NC(=O)/C(C#N)=C2\SC=C(c3ccc(Cl)cc3)N2c2ccc(Cl)cc2)c(=O)n(-c2ccccc2)n1C`, the Activity in the series with Rattus norvegicus [1] was 64%; in the series on Rattus norvegicus [2], 40%; with Rattus norvegicus [3] it was 34%; in the series with Rattus norvegicus [4], 58%; in the series on Rattus norvegicus [5], 29%; in the series on Rattus norvegicus [6], 41%. The Activity was 29% with Rattus norvegicus [7]; 60% in the series with Rattus norvegicus [8]; “Non-toxic” in the series on Rattus norvegicus [9]; 35% in the series with Rattus norvegicus [10]; 39% in the series on Rattus norvegicus [11]. For the same compound, in the series on Bacillus subtilis, the MIC was 100 µg/mL (≈ 174 µM). The LD50 at 24 h in series [12] was > 3000 mg/kg.

The MIC is the lowest concentration that inhibits growth of the organism. Low readings indicate a more susceptible organism, high ones a less susceptible organism.
